In one test the test system is Proteus vulgaris. Nature of the test: Antibacterial activity against Bacillus proteus ATCC 13315 after 24 hrs by two-fold serial dilution assay. Type of test: functional. The following applies: Proteus vulgaris, ATCC 13315, 24 h; read-out: MIC. Summed up:
(§1)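 Twofold serial broth dilution following NCCLS guidance, with Chloromycin, Norfloxacin and Fluconazole as positive controls. MIC in μM is the lowest concentration giving complete inhibition of visible bacterial or fungal growth.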

A short description of test [1]: Binding affinity to DNA (unknown origin) by UV-Visible absorption spectroscopy. Summed up:
(§2)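 Calf thymus DNA is held at a fixed concentration, quantified by A260 (ε260 = 6600 L mol⁻¹ cm⁻¹, per phosphate) and checked for A260/A280 > 1.8. It is titrated with increasing compound in Tris-HCl pH 7.4 at 290 K. UV-vis spectra are recorded, following absorbance at 260 nm. The binding constant K is derived from a linear fit (R, SD reported).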

The next test deals with Micrococcus luteus. Kind of test: Antibacterial activity against Micrococcus luteus ATCC 4698 after 24 hrs by two-fold serial dilution assay. Type of test: functional, NCTC 2665. As to conditions: Micrococcus luteus, NCTC 2665, 24 h; read-out: MIC. A digest of the protocol: as §1
Test [2] concerns Staphylococcus aureus. Kind of test: Antibacterial activity against methicillin-resistant Staphylococcus aureus N315 after 24 hrs by two-fold serial dilution assay. Type of test: functional. The following applies: Staphylococcus aureus, N315, 24 h; read-out: MIC.
Test [3] concerns Escherichia coli. Nature of the test: Antibacterial activity against Escherichia coli JM109 after 24 hrs by two-fold serial dilution assay. Type of test: functional. As to conditions: Escherichia coli, JM109, 24 h; read-out: MIC. A digest of the protocol:
as §1

Test [4] deals with Staphylococcus aureus. Nature of the test: Antibacterial activity against methicillin-resistant Staphylococcus aureus N315 after 15 serial passages by two-fold serial dilution assay. Type of test: functional. Summed up:
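Resistance-development test in MRSA. Cultures were propagated with fresh medium and serially diluted test agent, and the MIC was redetermined every 24 h. Parallel cultures were exposed to 2-fold dilutions of Chloromycin and Norfloxacin as positive controls. MIC was the lowest concentration giving complete growth inhibition.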

A further test relates to Cyberlindnera jadinii. Kind of test: Antifungal activity against Candida utilis after 24 hrs by two-fold serial dilution assay. The following applies: Williopsis jadinii, 24 h; read-out: MIC. Type of test: functional. A digest of the protocol: as §1
Test [5] has as its system Escherichia coli. Kind of test: Induction of Escherichia coli pBR322 DNA cleavage assessed as conversion of covalently closed circular DNA to open circular form and linear form of DNA by agarose gel electrophoresis method. Summed up:
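Supercoiled pBR322 plasmid is incubated with compound at 25, 50 and 75 μM alongside a DNA-only control at 37 °C, pH 7.0. Products are resolved by gel electrophoresis, scoring conversion of Form I to Form II (nicked) and Form III (linear).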

Another test relates to Candida albicans. Kind of test: Antifungal activity against Candida albicans ATCC 76615 after 24 hrs by two-fold serial dilution assay. Type of test: functional. The following applies: Candida albicans, ATCC 76615, 24 h; read-out: MIC. A digest of the protocol:
as §1

A further test has as its system Shigella dysenteriae. Kind of test: Antibacterial activity against Shigella dysenteriae after 24 hrs by two-fold serial dilution assay. Type of test: functional. As to conditions: Shigella dysenteriae, 24 h; read-out: MIC.
The subject of test [6] is Staphylococcus aureus. Kind of test: Antibacterial activity against Staphylococcus aureus ATCC 25923 after 24 hrs by two-fold serial dilution assay. As to conditions: Staphylococcus aureus, ATCC 25923, 24 h; read-out: MIC. Type of test: functional. A digest of the protocol:
as §1

Another test deals with Bacillus subtilis. Kind of test: Antibacterial activity against Bacillus subtilis after 24 hrs by two-fold serial dilution assay. Type of test: functional. The following applies: Bacillus subtilis, 24 h; read-out: MIC. Summed up:
as §1

Test [7] has as its system Escherichia coli. Kind of test: Antibacterial activity against Escherichia coli DH52 after 24 hrs by two-fold serial dilution assay. Type of test: functional. The following applies: Escherichia coli, DH52, 24 h; read-out: MIC. Summed up: as §1
A further test deals with Pseudomonas aeruginosa. Kind of test: Antibacterial activity against Pseudomonas aeruginosa after 24 hrs by two-fold serial dilution assay. Type of test: functional. The following applies: Pseudomonas aeruginosa, 24 h; read-out: MIC. A digest of the protocol:
as §1

Test [8] is described as follows: Binding affinity to DNA (unknown origin) assessed as hyperchromic effect up to 1.4 x 10^-5mol/L by UV-Visible absorption spectroscopy. A digest of the protocol:
as §2

The next test concerns Pichia norvegensis. Kind of test: Antifungal activity against Candida mycoderma after 24 hrs by two-fold serial dilution assay. Type of test: functional. The following applies: Pichia norvegensis, 24 h; read-out: MIC. A digest of the protocol: as §1
For test [9], the species on record is Bos taurus. Nature of the test: Induction of calf thymus DNA intercalation assessed as protection of compound quenching from iodide ion by fluorescence assay (reference value: 104.52 L/mol).
For the next test, the system named is Saccharomyces cerevisiae. Kind of test: Antifungal activity against Saccharomyces cerevisiae after 24 hrs by two-fold serial dilution assay. Type of test: functional. The following applies: Saccharomyces cerevisiae, 24 h; read-out: MIC. A digest of the protocol:
as §1

The test system of a further test is Aspergillus flavus. Nature of the test: Antifungal activity against Aspergillus flavus after 24 hrs by two-fold serial dilution assay. Type of test: functional. As to conditions: Aspergillus flavus, 24 h; read-out: MIC. A digest of the protocol: as §1
For test [10], the species on record is Bos taurus. Nature of the test: Inhibition of neutral red binding to calf thymus DNA up to 1.4 x 10^-5mol/L by UV-Visible absorption spectroscopy.
The next test deals with Salmonella typhi. Nature of the test: Antibacterial activity against Bacillus typhi after 24 hrs by two-fold serial dilution assay. Type of test: functional, Salmonella enterica subsp. enterica serovar Typhi. As to conditions: Salmonella enterica, 24 h; read-out: MIC.

In brackets after ≈: the same amount, converted by molar mass. Activity calls are given as the source filed them. No cut-off for these calls is given here.

For orientation: MIC means the lowest concentration found to suppress growth.

`COc1cc(-c2nc3cc(F)ccc3[nH]2)c2c(c1O)CN1CCc3cc4c(cc3C1C2)OCO4` (stereo unspecified): the MIC in the test on Proteus vulgaris was determined as 69.6 µM (≈ 32 µg/mL); with Micrococcus luteus, 46.4 µM (≈ 21.3 µg/mL); with Staphylococcus aureus [2] it was 17.4 µM (≈ 7.99 µg/mL); in the test on Escherichia coli [3], 8.7 µM (≈ 4 µg/mL); with Cyberlindnera jadinii it was 14.5 µM (≈ 6.66 µg/mL); in the test on Candida albicans, 58 µM (≈ 26.6 µg/mL). Also, the minimum inhibitory concentration (MIC) in the test with Shigella dysenteriae turned out to be 17.4 µM (≈ 7.99 µg/mL); in the test with Staphylococcus aureus [6], 58 µM (≈ 26.6 µg/mL); in the test with Bacillus subtilis it was 4.4 µM (≈ 2.02 µg/mL); with Escherichia coli [7] it was 23.2 µM (≈ 10.7 µg/mL); in the test on Pseudomonas aeruginosa, 11.6 µM (≈ 5.33 µg/mL); in the test with Pichia norvegensis, 8.7 µM (≈ 4 µg/mL). Also, the figures for the MIC in the test with Saccharomyces cerevisiae, in the test with Aspergillus flavus and with Salmonella typhi were 8.7 µM (≈ 4 µg/mL), 58 µM (≈ 26.6 µg/mL) and 14.5 µM (≈ 6.66 µg/mL), respectively. The compound also had a K in [1] of 2.87 ×10⁴ L/mol. Moreover, the result (in the test with Staphylococcus aureus [4]; in test [8]) was Active. Besides, the Activity entry in the test on Escherichia coli [5] was “Dose-dependent effect”. In the test listed under Bos taurus [9], the KSV was found to be 87.7 L/mol. In addition, the inhibition entry in the test filed under Bos taurus [10] was “Active”.

For the origin of these results see ChEMBL document CHEMBL4049410, “Novel benzimidazolyl tetrahydroprotoberberines: Design, synthesis, antimicrobial evaluation and multi-targeting exploration” (2017).
